Results pooled from the literature.
Lines come from different studies, so protocols differ.
CYP2D6: Cytochrome P450 2D6 (CYP2D6, Homo sapiens, UniProt P10635)

SMILES | tested on | assay | test system | conditions | endpoint | result
COC(=O)C1CCN(C(=O)c2ccc(N(C)Cc3cnc4nc(N)nc(N)c4n3)cc2)CC1 | CYP2D6 | enzyme activity, inhibitor, luciferase |  | 10 µM | inhibition | -32.7%
C=C[C@H]1C[N@@]2CC[C@H]1C[C@@H]2[C@@H](O)c1ccnc2ccc(OC)cc12 | CYP2D6 | enzyme activity, inhibitor | human, liver microsomes | 10 µM | inhibition | 87%
CN[C@@H](C)C(=O)N[C@H]1CN(C(=O)CC(C)C)CC[C@H]2CC[C@@H](C(=O)NC(c3ccccc3)c3ccccc3)N2C1=O |  |  | beagle dog, plasma | oral, 10 mg/kg | half-life | 27 h
COC(=O)C1CCN(C(=O)c2ccc(NCc3cnc4nc(N)nc(N)c4n3)cc2)CC1 | CYP2D6 | enzyme activity, inhibitor, luciferase |  | 10 µM | inhibition | -27.7%
N=c1c2c(-c3ccccc3)c(-c3ccccc3)n(Cc3ccccc3)c2ncn1[C@H]1CC[C@H](O)CC1 |  |  | male beagle dog, plasma | intravenous, 0.5 mg/kg, single dose | Vd | 15.9 L/kg
CCC[C@@](N)(CO)CCc1ccc(OCCCCCC(C)C)cc1 | CYP2D6 | enzyme activity, inhibitor |  |  | IC50 | 32 µM
Cc1ncc(C)n2nc(/C=C/c3nc(N4CCCC4)cc(N4CCOCC4)n3)nc12 |  |  | male beagle dog, plasma | oral, 0.3 mg/kg | half-life | 3.7 h
O=C[C@H](C[C@@H]1CCNC1=O)NC(=O)[C@H](CC1CCCCC1)NC(=O)c1cc2ccccc2[nH]1 |  |  | dog, plasma | intravenous, 8 mg/kg | AUC | 14500 ng·h/mL
